Among the data in ChEMBL document CHEMBL3632459, “Synthesis and evaluation of aporphine analogs containing C1 allyl isosteres at the h5-HT(2A) receptor” (Bioorg Med Chem Lett, 2015) are Ratio Ke, inhibition and Ki values, retold here.

The species entered for assay [1] is Homo sapiens. The assay is described as follows: Selectivity ratio of Ke(app) for adrenergic alpha1A receptor (unknown origin) to Ke(app) for human 5-HT2A receptor. An outline of the steps:
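Ratio of apparent Ke values from matched FLIPR calcium functional assays at human 5-HT2A and at α1A receptors. Compounds were screened at 10 μM. Ke was taken from the rightward EC50 shift of an 8-point half-log agonist curve (5-HT at 5-HT2A) with one antagonist concentration, Ke = [L]/(DR−1). Values are means of ≥2 triplicate experiments.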

Assay [2] addresses 5-hydroxytryptamine receptor 1A (Homo sapiens) (UniProt P08908). Description: Displacement of [3H]-8-OH-DPAT from recombinant human 5-HT1A receptor at 10 uM after […] by Microbeta scintillation counting analysis relative to control. Background: Loss of bound radioactivity is the signal in a displacement assay; it reports binding, not function.
Assay [3] concerns the target 5-hydroxytryptamine receptor 5A (Homo sapiens) (UniProt P47898). Description: Displacement of [3H]-LSD from recombinant human 5-HT5A receptor at 10 uM after […] by Microbeta scintillation counting analysis relative to control.
Assay [4] has as its target Alpha-1A adrenergic receptor (Homo sapiens) (UniProt P35348). Description: Displacement of [3H]-Prazosin from recombinant human adrenergic alpha1A receptor at 10 uM after […] by Microbeta scintillation counting analysis relative to control.
Assay [5] concerns the target Alpha-1B adrenergic receptor (Homo sapiens) (UniProt P35368). Description: Displacement of [3H]-Prazosin from recombinant human adrenergic alpha1B receptor at 10 uM after […] by Microbeta scintillation counting analysis relative to control.
The target in assay [6] is Alpha-1D adrenergic receptor (Homo sapiens) (UniProt P25100). Description: Inhibition of recombinant human adrenergic alpha1D receptor at 10 uM after […] by Microbeta scintillation counting analysis relative to control.
In assay [7] the target is Beta-1 adrenergic receptor (Homo sapiens) (UniProt P08588). Description: Displacement of [3H]-Iodopindolol from recombinant human adrenergic beta1 receptor at 10 uM after […] by Microbeta scintillation counting analysis relative to control.
Assay [8] addresses Beta-2 adrenergic receptor (Homo sapiens) (UniProt P07550). Description: Displacement of [3H]-Iodopindolol from recombinant human adrenergic beta2 receptor at 10 uM after […] by Microbeta scintillation counting analysis relative to control.
Assay [9] has as its target Beta-3 adrenergic receptor (Homo sapiens) (UniProt P13945). The assay is described as follows: Displacement of [3H]-Iodopindolol from recombinant human adrenergic beta3 receptor at 10 uM after […] by Microbeta scintillation counting analysis relative to control.
For assay [10], the species on record is Rattus norvegicus. Description: Displacement of [3H]-Flunitrazepam from rat brain Benzodiazepine receptor at 10 uM after […] by Microbeta scintillation counting analysis relative to control.
The target in assay [11] is D(4) dopamine receptor (Homo sapiens) (UniProt P21917). Description: Displacement of [3H]-N-methylspiperone from recombinant human dopamine D4 receptor at 10 uM after […] by Microbeta scintillation counting analysis relative to control.
Assay [12] has as its target D(2) dopamine receptor (Homo sapiens) (UniProt P14416). Description: Displacement of [3H]-N-methylspiperone from recombinant human dopamine D2 receptor at 10 uM after […] by Microbeta scintillation counting analysis relative to control.
Assay [13] concerns the target D(1B) dopamine receptor (Homo sapiens) (UniProt P21918). The assay is described as follows: Displacement of [3H]-[…] from recombinant human dopamine D5 receptor at 10 uM after […] by Microbeta scintillation counting analysis relative to control.
Assay [14] has as its target Delta-type opioid receptor (Homo sapiens) (UniProt P41143). The assay is described as follows: Displacement of [3H]-DADLE from recombinant human delta opioid receptor at 10 uM after […] by Microbeta scintillation counting analysis relative to control.
Assay [15] concerns the target GABA-A receptor; agonist GABA site (Homo sapiens) (UniProt P14867+P47870+P28472+P48169+P34903+P18505+P47869+P31644+Q16445). The assay is described as follows: Displacement of [3H]-Muscimol from recombinant human GABAA receptor at 10 uM after […] by Microbeta scintillation counting analysis relative to control. It is filed as protein-complex assay.
The target of assay [16] is Histamine H1 receptor (Homo sapiens) (UniProt P35367). Description: Displacement of [3H]-Pyrilamine from recombinant human histamine H1 receptor at 10 uM after […] by Microbeta scintillation counting analysis relative to control.
In assay [17] the target is Histamine H3 receptor (Homo sapiens) (UniProt Q9Y5N1). Description: Displacement of [3H]-alpha-methylhistamine from recombinant human histamine H3 receptor at 10 uM after […] by Microbeta scintillation counting analysis relative to control.
Assay [18] has as its target Histamine H4 receptor (Homo sapiens) (UniProt Q9H3N8). Description: Displacement of [3H]-Histamine from recombinant human histamine H4 receptor at 10 uM after […] by Microbeta scintillation counting analysis relative to control.
In assay [19] the target is Kappa-type opioid receptor (Homo sapiens) (UniProt P41145). Description: Displacement of [3H]-U69593 from recombinant human kappa opioid receptor at 10 uM after […] by Microbeta scintillation counting analysis relative to control.
Assay [20] deals with Muscarinic acetylcholine receptor M1 (Homo sapiens) (UniProt P11229). Description: Displacement of [3H]-QNB from recombinant human muscarinic M1 receptor at 10 uM after […] by Microbeta scintillation counting analysis relative to control.
Assay [21] has as its target Muscarinic acetylcholine receptor M2 (Homo sapiens) (UniProt P08172). The assay is described as follows: Displacement of [3H]-QNB from recombinant human muscarinic M2 receptor at 10 uM after […] by Microbeta scintillation counting analysis relative to control.
Assay [22] concerns the target Muscarinic acetylcholine receptor M3 (Homo sapiens) (UniProt P20309). Description: Displacement of [3H]-QNB from recombinant human muscarinic M3 receptor at 10 uM after […] by Microbeta scintillation counting analysis relative to control.
Assay [23] concerns the target Muscarinic acetylcholine receptor M4 (Homo sapiens) (UniProt P08173). The assay is described as follows: Displacement of [3H]-QNB from recombinant human muscarinic M4 receptor at 10 uM after […] by Microbeta scintillation counting analysis relative to control.
Assay [24] concerns the target Mu-type opioid receptor (Homo sapiens) (UniProt P35372). Description: Displacement of [3H]-DAMGO from recombinant human mu opioid receptor at 10 uM after […] by Microbeta scintillation counting analysis relative to control.
The target of assay [25] is Sodium-dependent noradrenaline transporter (Homo sapiens) (UniProt P23975). Description: Displacement of [3H]-Nisoxetine from recombinant human NET at 10 uM after […] by Microbeta scintillation counting analysis relative to control.
The target in assay [26] is Sodium-dependent serotonin transporter (Homo sapiens) (UniProt P31645). The assay is described as follows: Displacement of [3H]-Citalopram from recombinant human SERT at 10 uM after […] by Microbeta scintillation counting analysis relative to control.
The target in assay [27] is 5-hydroxytryptamine receptor 1B (Homo sapiens, UniProt P28222). Description: Displacement of [3H]-[…] from recombinant human 5-HT1B receptor after […] by Microbeta scintillation counting analysis.
5-hydroxytryptamine receptor 1B, sequence (P28222 whole entry): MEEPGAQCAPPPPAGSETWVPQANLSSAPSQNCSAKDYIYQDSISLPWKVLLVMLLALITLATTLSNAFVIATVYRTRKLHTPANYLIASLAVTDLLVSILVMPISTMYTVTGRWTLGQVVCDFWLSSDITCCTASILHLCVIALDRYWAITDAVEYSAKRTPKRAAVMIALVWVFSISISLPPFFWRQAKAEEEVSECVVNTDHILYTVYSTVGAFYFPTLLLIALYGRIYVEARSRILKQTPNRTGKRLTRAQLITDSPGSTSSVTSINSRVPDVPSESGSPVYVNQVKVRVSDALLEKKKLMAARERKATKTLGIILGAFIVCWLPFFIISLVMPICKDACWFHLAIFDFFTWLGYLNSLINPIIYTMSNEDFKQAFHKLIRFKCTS
The target of assay [28] is 5-hydroxytryptamine receptor 1D (Homo sapiens, UniProt P28221). Description: Displacement of [3H]-[…] from recombinant human 5-HT1D receptor after […] by Microbeta scintillation counting analysis.
Assay [29] has as its target 5-hydroxytryptamine receptor 1E (Homo sapiens, UniProt P28566). The assay is described as follows: Displacement of [3H]-5-HT from recombinant human 5-HT1E receptor after […] by Microbeta scintillation counting analysis.
The target in assay [30] is 5-hydroxytryptamine receptor 2B (Homo sapiens, UniProt P41595). Description: Displacement of [3H]-LSD from recombinant human 5-HT2B receptor after […] by Microbeta scintillation counting analysis.
5-hydroxytryptamine receptor 2B, sequence (P41595 whole entry): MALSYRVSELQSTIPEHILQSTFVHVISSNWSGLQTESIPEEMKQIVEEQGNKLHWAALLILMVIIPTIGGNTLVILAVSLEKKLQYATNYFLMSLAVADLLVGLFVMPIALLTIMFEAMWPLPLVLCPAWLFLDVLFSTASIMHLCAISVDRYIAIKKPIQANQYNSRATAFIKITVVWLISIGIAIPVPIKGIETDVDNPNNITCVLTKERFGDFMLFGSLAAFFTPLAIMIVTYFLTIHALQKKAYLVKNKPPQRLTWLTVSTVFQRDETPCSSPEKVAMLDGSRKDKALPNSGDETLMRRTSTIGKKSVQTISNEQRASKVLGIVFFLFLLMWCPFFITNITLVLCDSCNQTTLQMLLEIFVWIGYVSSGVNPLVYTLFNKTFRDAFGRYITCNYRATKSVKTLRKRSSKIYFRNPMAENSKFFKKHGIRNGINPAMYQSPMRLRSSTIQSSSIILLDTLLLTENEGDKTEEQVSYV
For assay [31], the target named is 5-hydroxytryptamine receptor 3A (Homo sapiens, UniProt P46098). Description: Displacement of [3H]-LY278584 from recombinant human 5-HT3 receptor after […] by Microbeta scintillation counting analysis.
5-hydroxytryptamine receptor 3A, sequence (P46098 whole entry): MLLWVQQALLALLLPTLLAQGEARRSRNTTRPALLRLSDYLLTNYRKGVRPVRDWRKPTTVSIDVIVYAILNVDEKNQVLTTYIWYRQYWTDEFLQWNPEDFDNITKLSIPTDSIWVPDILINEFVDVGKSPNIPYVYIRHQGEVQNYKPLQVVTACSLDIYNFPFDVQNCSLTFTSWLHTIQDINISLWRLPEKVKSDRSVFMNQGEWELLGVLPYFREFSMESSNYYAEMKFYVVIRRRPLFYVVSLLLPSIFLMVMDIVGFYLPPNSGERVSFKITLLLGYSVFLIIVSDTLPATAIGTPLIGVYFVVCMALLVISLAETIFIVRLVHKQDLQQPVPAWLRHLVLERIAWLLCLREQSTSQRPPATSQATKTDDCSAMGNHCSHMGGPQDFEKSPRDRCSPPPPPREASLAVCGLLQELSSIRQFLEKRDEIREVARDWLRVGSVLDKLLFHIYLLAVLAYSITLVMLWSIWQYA
Assay [32] deals with 5-hydroxytryptamine receptor 7 (Homo sapiens, UniProt P34969). Description: Displacement of [3H]-LSD from recombinant human 5-HT7 receptor after […] by Microbeta scintillation counting analysis.
5-hydroxytryptamine receptor 7, sequence (P34969 whole entry): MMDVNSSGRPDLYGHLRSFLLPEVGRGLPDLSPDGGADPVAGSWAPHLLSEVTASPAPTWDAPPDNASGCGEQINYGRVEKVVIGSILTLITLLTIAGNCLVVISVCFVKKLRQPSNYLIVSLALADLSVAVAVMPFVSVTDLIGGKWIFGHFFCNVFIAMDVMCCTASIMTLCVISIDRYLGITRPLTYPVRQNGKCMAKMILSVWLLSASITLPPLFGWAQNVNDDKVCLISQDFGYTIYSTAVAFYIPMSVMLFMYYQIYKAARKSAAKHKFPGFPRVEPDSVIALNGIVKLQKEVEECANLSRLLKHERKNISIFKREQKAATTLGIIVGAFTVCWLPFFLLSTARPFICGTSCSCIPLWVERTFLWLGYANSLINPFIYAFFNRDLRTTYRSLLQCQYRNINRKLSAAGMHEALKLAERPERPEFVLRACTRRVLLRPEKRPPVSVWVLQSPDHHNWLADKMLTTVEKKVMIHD
For assay [33], the target named is Alpha-2B adrenergic receptor (Homo sapiens, UniProt P18089). The assay is described as follows: Displacement of [3H]-Clonidine from recombinant human adrenergic alpha2B receptor after […] by Microbeta scintillation counting analysis.
Alpha-2B adrenergic receptor, sequence (P18089 whole entry): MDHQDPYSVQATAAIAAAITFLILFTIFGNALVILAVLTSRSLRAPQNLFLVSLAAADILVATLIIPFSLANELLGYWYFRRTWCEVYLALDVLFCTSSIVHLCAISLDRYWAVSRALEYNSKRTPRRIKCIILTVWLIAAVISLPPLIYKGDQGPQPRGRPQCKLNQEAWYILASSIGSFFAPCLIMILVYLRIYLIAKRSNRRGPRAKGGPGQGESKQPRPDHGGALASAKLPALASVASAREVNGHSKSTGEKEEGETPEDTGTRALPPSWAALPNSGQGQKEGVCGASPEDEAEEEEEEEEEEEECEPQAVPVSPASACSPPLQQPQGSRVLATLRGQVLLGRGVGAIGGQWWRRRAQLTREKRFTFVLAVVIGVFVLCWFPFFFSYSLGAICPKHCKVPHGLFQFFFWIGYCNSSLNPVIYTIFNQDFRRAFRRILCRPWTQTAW
The target in assay [34] is Alpha-2C adrenergic receptor (Homo sapiens, UniProt P18825). The assay is described as follows: Displacement of [3H]-Clonidine from recombinant human adrenergic alpha2C receptor after […] by Microbeta scintillation counting analysis.
Alpha-2C adrenergic receptor, sequence (P18825 whole entry): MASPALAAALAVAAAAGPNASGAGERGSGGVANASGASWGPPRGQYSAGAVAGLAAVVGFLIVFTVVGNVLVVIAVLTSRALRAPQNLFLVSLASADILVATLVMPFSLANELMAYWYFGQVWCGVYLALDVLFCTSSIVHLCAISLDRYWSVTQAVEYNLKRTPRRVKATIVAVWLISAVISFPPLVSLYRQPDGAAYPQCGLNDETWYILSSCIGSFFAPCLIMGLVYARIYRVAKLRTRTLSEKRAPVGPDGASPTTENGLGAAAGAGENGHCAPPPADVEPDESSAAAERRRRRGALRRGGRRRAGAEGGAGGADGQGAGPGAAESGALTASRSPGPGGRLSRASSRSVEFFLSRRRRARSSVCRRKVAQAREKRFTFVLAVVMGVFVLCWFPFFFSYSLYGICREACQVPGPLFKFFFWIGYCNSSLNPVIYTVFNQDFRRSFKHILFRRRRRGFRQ
Assay [35] addresses D(1A) dopamine receptor (Homo sapiens, UniProt P21728). The assay is described as follows: Displacement of [3H]-[…] from recombinant human dopamine D1 receptor after […] by Microbeta scintillation counting analysis.
Assay [36] addresses D(3) dopamine receptor (Homo sapiens, UniProt P35462). Description: Displacement of [3H]-N-methylspiperone from recombinant human dopamine D3 receptor after […] by Microbeta scintillation counting analysis.
The target in assay [37] is Histamine H2 receptor (Homo sapiens, UniProt P25021). The assay is described as follows: Displacement of [3H]-Tiotidine from recombinant human histamine H2 receptor after […] by Microbeta scintillation counting analysis.
In assay [38] the target is Muscarinic acetylcholine receptor M5 (Homo sapiens, UniProt P08912). The assay is described as follows: Displacement of [3H]-Tiotidine from recombinant human muscarinic M5 receptor after […] by Microbeta scintillation counting analysis.
The target of assay [39] is Translocator protein (Homo sapiens, UniProt P30536). The assay is described as follows: Displacement of [3H]-PK11195 from recombinant human PBR after […] by Microbeta scintillation counting analysis.
Assay [40] deals with Sigma 2 receptor. Description: Displacement of [3H]-DTG from recombinant human sigma-2 receptor after […] by Microbeta scintillation counting analysis.

What is called inhibition is the relative decrease from the control value, in per cent. What is called Ki is the equilibrium dissociation constant of an inhibitor or competing ligand from its target.

D(1B) dopamine receptor (Homo sapiens), sequence (P21918 whole entry): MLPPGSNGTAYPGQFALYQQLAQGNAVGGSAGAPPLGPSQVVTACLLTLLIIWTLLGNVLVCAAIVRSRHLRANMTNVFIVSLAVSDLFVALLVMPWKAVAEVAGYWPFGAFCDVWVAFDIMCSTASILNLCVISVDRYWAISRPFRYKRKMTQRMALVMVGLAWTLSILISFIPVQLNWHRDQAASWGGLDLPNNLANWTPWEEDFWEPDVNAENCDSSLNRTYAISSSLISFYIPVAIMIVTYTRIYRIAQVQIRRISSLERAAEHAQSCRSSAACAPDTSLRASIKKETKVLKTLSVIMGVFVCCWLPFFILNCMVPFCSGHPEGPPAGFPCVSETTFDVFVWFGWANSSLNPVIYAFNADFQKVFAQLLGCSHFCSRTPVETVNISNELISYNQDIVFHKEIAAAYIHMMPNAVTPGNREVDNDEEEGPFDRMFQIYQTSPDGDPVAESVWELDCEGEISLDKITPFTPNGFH
D(1A) dopamine receptor, sequence (P21728 whole entry): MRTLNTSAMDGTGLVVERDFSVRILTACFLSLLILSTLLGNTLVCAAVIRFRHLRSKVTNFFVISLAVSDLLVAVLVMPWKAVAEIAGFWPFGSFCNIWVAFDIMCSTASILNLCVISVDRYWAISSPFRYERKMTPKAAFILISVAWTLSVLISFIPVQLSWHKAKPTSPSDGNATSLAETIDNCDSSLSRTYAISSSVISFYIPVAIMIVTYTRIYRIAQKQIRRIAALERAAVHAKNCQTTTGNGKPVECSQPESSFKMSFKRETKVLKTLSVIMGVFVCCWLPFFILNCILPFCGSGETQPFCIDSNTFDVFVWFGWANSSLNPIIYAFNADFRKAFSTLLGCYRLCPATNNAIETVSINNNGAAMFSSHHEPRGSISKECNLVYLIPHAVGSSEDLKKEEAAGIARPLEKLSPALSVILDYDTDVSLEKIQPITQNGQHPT
Muscarinic acetylcholine receptor M2 (Homo sapiens), sequence (P08172 whole entry): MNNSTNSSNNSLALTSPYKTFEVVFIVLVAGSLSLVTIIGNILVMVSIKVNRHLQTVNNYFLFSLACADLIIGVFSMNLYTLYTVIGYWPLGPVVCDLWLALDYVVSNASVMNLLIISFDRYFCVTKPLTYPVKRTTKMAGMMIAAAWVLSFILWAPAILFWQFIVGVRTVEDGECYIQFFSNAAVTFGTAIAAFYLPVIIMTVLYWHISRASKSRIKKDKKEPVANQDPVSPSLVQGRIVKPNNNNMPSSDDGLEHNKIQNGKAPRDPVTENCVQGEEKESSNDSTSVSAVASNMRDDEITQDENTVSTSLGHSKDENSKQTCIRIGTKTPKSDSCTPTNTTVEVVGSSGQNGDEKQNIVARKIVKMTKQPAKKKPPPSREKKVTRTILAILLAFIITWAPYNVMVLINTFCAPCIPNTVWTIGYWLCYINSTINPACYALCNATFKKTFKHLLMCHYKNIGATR
Alpha-1A adrenergic receptor (Homo sapiens), sequence (P35348 whole entry): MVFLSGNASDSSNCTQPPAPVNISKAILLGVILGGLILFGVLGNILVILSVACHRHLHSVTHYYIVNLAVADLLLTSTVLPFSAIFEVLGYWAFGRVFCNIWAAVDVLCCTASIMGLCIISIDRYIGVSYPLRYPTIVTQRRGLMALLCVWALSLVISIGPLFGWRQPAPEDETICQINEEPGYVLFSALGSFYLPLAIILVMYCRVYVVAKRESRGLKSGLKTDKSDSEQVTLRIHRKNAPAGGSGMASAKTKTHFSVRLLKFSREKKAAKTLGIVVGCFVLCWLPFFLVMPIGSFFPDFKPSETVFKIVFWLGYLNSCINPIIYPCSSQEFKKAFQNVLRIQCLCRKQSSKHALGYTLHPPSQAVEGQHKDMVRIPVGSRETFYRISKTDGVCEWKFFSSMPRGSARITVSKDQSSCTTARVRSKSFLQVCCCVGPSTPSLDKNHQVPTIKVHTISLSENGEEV
5-hydroxytryptamine receptor 1E, sequence (P28566 whole entry): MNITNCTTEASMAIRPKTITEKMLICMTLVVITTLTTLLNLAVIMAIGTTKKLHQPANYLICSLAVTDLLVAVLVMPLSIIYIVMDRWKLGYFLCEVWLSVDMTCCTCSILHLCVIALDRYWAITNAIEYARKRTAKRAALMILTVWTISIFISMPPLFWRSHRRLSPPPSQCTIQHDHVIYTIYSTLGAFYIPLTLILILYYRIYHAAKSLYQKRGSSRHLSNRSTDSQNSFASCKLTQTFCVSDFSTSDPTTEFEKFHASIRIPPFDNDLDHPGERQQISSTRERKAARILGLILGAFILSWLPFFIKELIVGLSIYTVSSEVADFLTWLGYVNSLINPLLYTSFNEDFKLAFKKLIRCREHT

`COc1cc2c3c(c1OCCOC(C)=O)-c1cc4c(cc1CC3N(C)CC2)OCO4` (stereo unspecified): the Ratio Ke in assay [1] amounted to 0.3.

As to `COc1cc2c3c(c1OCc1ccc(Br)cc1)-c1cc4c(cc1CC3N(C)CC2)OCO4` (stereo unspecified), in assay [1], the Ratio Ke is > 1090. In addition, the inhibition in [2], in assay [3], in assay [4], in assay [5], in assay [6] and in assay [7] was < 50% in each case. Besides, the inhibition in assay [8], in [9], in assay [10], in assay [11], in [12] and in assay [13] was < 50% each time. In addition, the inhibition in assay [14], in assay [15], in assay [16], in assay [17], in assay [18] and in assay [19] was < 50% in each case. The inhibition in assay [20], in assay [21], in [22], in assay [23], in assay [24] and in [25] was < 50% each time. In [26], the inhibition was < 50%. Moreover, the inhibitory constant (Ki) in [27], in assay [28], in [29], in [30], in assay [31] and in assay [32] was > 900 nM throughout. Also, the Ki in assay [33], in [34], in [35], in [36], in [37] and in assay [38] was > 900 nM in each case. Moreover, the inhibition constant (Ki) in assay [39] is > 900 nM; in assay [40], > 300 nM.
